{"source": "ChEMBL document CHEMBL4041524", "about": "“Synthesis and Characterization of a Novel γ-Aminobutyric Acid Type A (GABAA) Receptor Ligand That Combines Outstanding Metabolic Stability, Pharmacokinetics, and Anxiolytic Efficacy” (J Med Chem, 2016)", "key": {"[1]": {"target": "T1, GABA-A receptor; alpha-3/beta-3/gamma-2 (Homo sapiens, UniProt P18507+P28472+P34903)", "T1 sequence (P18507 whole entry)": "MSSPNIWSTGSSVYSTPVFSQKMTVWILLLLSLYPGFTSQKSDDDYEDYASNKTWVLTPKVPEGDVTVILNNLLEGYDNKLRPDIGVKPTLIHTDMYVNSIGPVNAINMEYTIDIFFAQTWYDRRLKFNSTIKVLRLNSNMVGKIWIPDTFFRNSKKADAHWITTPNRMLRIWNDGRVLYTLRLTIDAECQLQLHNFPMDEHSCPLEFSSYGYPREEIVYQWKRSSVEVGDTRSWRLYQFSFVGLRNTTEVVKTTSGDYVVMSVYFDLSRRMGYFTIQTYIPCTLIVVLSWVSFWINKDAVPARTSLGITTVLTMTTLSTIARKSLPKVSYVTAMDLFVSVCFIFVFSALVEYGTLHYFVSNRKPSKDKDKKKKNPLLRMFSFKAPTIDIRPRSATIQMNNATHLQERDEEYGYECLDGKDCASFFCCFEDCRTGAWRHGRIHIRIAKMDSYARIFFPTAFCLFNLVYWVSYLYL", "T1 sequence (P28472 whole entry)": "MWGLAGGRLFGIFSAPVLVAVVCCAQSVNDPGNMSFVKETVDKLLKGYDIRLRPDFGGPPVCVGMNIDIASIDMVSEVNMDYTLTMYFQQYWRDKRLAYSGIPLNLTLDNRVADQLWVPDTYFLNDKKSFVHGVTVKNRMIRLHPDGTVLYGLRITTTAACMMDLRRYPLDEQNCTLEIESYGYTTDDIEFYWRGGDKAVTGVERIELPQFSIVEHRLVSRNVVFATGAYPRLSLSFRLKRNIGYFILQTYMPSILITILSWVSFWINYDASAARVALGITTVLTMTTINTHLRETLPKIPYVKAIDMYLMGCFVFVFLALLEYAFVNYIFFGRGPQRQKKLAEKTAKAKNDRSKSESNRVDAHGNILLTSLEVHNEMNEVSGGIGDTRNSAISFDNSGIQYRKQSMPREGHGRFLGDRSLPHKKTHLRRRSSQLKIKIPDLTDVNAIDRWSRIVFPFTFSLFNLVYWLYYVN", "T1 sequence (P34903 whole entry)": "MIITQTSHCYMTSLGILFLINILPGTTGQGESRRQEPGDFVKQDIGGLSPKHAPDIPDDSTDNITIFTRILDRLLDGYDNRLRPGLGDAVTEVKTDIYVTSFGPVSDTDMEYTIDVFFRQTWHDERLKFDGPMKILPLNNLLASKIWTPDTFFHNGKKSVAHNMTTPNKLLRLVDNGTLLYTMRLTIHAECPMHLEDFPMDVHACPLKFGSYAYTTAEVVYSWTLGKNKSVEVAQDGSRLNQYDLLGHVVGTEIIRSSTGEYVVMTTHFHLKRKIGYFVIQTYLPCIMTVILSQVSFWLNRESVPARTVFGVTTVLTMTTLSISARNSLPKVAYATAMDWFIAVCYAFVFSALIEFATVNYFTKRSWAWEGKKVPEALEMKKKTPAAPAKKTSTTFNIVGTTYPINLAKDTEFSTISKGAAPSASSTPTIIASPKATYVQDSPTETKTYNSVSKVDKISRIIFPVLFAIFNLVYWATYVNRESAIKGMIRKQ", "assay": "Binding affinity to human GABAA alpha3beta3gamma2 receptor expressed in HEK293 cells assessed as GABA-induced membrane potential change preincubated for 3 mins followed by addition of GABA measured after 3 mins by FLIPR assay", "format": "cell-based", "how_it_was_run": "(§1)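 Stably transfected HEK293T cells expressing α1β3γ2 (n = 2) or α3β3γ2 (n = 1) GABAARs. Membrane potential was read as fluorescence changes on a FLIPR Tetra, and EC50 was derived.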"}, "[2]": {"system": "Liver", "assay": "Metabolic stability in human liver microsomes assessed as compound remaining at 4 uM measured after 30 mins in presence of NADPH by LC-MS/MS analysis", "format": "ADME, microsome", "settings": "0.5 h", "how_it_was_run": "(§2)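 Human, mouse or rat liver microsomes were incubated with compound at 4 μM final for 30 min at 37 °C (n = 1). Percent of parent remaining was quantified by LC-MS/MS.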"}, "[3]": {"system": "Liver", "assay": "Metabolic stability in mouse liver microsomes assessed as compound remaining at 4 uM measured after 30 mins in presence of NADPH by LC-MS/MS analysis", "format": "ADME, microsome", "settings": "0.5 h", "how_it_was_run": "as §2"}, "[4]": {"system": "Liver", "assay": "Metabolic stability in rat liver microsomes assessed as compound remaining at 4 uM measured after 30 mins in presence of NADPH by LC-MS/MS analysis", "format": "ADME, microsome", "settings": "0.5 h", "how_it_was_run": "as §2"}, "[5]": {"assay": "Cytotoxicity against HEK293T cells assessed as viable cells measured after 18 hrs by CellTiter-Glo assay", "format": "cell-based, HEK-293T", "settings": "human, read-out: LD50", "how_it_was_run": "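HEK293T cells were exposed to compound for 18 h (n = 4). Viable cells were quantified with CellTiter-Glo, and LD50 was derived.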"}, "[6]": {"target": "T2, GABA-A receptor; alpha-1/beta-3/gamma-2 (Homo sapiens, UniProt P14867+P18507+P28472)", "T2 sequence (P14867 whole entry)": "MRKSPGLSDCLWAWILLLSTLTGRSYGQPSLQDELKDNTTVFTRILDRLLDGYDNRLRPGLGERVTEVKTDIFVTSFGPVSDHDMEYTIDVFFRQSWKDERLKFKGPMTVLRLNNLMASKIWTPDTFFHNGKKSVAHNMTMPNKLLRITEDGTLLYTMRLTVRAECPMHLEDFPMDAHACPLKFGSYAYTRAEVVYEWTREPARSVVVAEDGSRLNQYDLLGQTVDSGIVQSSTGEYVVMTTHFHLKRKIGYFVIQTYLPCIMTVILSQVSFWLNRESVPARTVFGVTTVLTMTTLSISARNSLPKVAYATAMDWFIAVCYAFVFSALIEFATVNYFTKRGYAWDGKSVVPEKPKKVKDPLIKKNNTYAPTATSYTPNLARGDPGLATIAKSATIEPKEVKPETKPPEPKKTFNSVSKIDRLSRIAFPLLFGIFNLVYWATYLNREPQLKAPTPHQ", "T2 sequence (P18507 whole entry)": "T1 sequence (P18507 whole entry)", "T2 sequence (P28472 whole entry)": "T1 sequence (P28472 whole entry)", "assay": "Binding affinity to human GABAA alpha1beta3gamma2 receptor expressed in HEK293 cells assessed as GABA-induced membrane potential change preincubated for 3 mins followed by addition of GABA measured after 3 mins by FLIPR assay", "format": "cell-based", "how_it_was_run": "as §1"}, "[7]": {"assay": "Total plasma concentration in Sprague-Dawley rat at 10 mg/kg, po measured after 60 mins by LC-MS/MS analysis", "format": "ADME, organism-based", "how_it_was_run": "(§3)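 Sprague-Dawley rats (n = 3 per time point) were given 10 mg/kg p.o. Total plasma concentrations were taken at 15, 30, 60 and 120 min. Brain levels of the dosed ligand and of the carboxylic acid metabolite were taken at 60 or 120 min.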"}, "[8]": {"assay": "Drug uptake in Sprague-Dawley rat brain at 10 mg/kg, po measured after 60 mins by LC-MS/MS analysis", "format": "ADME, organism-based", "settings": "read-out: Drug uptake", "how_it_was_run": "as §3"}, "[9]": {"system": "Mus musculus", "assay": "Anxiolytic-like activity in Swiss Webster mouse marble burying model of anxiety assessed as suppression of marble burying activity at 10 mg/kg, ip administered 30 mins prior to test relative to vehicle-control", "format": "functional, organism-based", "how_it_was_run": "(§4)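 Male NIH Swiss Webster mice (n = 10) received vehicle or compound at 10 or 30 mg/kg i.p. 30 min before marble burying testing. Sedation-like behaviour was noted by observation. Analysis was ANOVA with Dunnett's test vs vehicle.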"}, "[10]": {"system": "Mus musculus", "assay": "Anxiolytic-like activity in Swiss Webster mouse marble burying model of anxiety assessed as suppression of marble burying activity at 30 mg/kg, ip administered 30 mins prior to test relative to vehicle-control", "format": "functional, organism-based", "how_it_was_run": "as §4"}, "[11]": {"system": "Mus musculus", "assay": "Toxicity in Swiss Webster mouse assessed as sedation-like behavior at 30 mg/kg, ip measured after 30 mins", "format": "organism-based", "settings": "in vivo, 0.5 h", "how_it_was_run": "as §4"}, "[12]": {"system": "Mus musculus", "assay": "Toxicity in Swiss mouse assessed as change in motor coordination by measuring number of falls from the rotating rod at 10 mg/kg, ip administered 30 mins prior to testing measured for 2 mins by rotarod test relative to control", "format": "organism-based", "settings": "in vivo", "how_it_was_run": "(§5)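 The same mice used for marble burying were placed on a rotarod at 4 r.p.m. for 2 min. No fall was scored success, one fall partial, and two falls failure.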"}, "[13]": {"system": "Mus musculus", "assay": "Toxicity in Swiss mouse assessed as change in motor coordination by measuring number of falls from the rotating rod at 30 mg/kg, ip administered 30 mins prior to testing measured for 2 mins by rotarod test relative to control", "format": "organism-based", "settings": "in vivo", "how_it_was_run": "as §5"}}, "note": "Calls of active or inactive are those of the source. The rule behind the calls is not given here."}
{"smiles": "C#Cc1ccc2c(c1)C(c1ccccn1)=NCc1c(-c3nc(CC)no3)ncn1-2", "values": [{"measurement": "EC50", "setting": "[1]", "result": 3.02, "unit": "µM"}, {"measurement": "Stability", "setting": "[2]", "result": 91, "unit": "%"}, {"measurement": "Stability", "setting": "[3]", "result": 92, "unit": "%"}, {"measurement": "Stability", "setting": "[4]", "result": 97, "unit": "%"}, {"measurement": "CC50 at 18 h", "setting": "[5]", "result": "> 100", "unit": "µM"}, {"measurement": "EC50", "setting": "[6]", "result": "> 20", "unit": "µM"}, {"measurement": "concentration at 1 h", "setting": "[7]", "result": 1720, "unit": "nM"}, {"measurement": "concentration at 1 h", "setting": "[8]", "result": 3090, "unit": "nM"}, {"measurement": "Activity", "setting": "[9]", "result": "Active"}, {"measurement": "Activity", "setting": "[10]", "result": "Active"}, {"measurement": "Activity", "setting": "[11]", "result": "Toxic"}, {"measurement": "Activity", "setting": "[12]", "result": "Toxic"}, {"measurement": "Activity", "setting": "[13]", "result": "Toxic"}]}
